Source: PubChem BioAssay (Broad Institute)
CAL PDZ FP-1 = CAL PDZ (human) peptide binding inhibition. Q9HD26. purified CAL PDZ, TMR-peptide fluorescence polarization, 1 h. inhibition, % at 24.9 µM. actives 0.92% (n = 300,000). AID 602252;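 active = mean inhibition of at least 30% with at least half of replicates also reaching 30%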;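 note: 0% = DMSO neutral control and 100% = excess unlabeled competitor peptide PRC23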
Statin myotox sup = suppression of simvastatin myotoxicity; C2C12 myotubes + simvastatin, ATP luminescence, 48 h; scaled: DMSO 0, geranylgeraniol control 100; actives 0.78% (n = 330,000); rescue of ATP level, % at 7.49 µM;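 active = mean ATP rescue above about 67%, or every replicate alone reaching that limit, limit read from the data, passing the limit was not always enough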;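 note: myotubes were challenged with 10 µM simvastatin during compound exposure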
S100A4 MyoIIA = blocks human S100A4 binding to myosin IIA peptide | inhibition, % at 10.7 µM | P26447 | actives 0.14% (n = 360,000) | AID 652163 | S100A4/TAMRA-MyoIIA peptide fluorescence polarization;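 active = mean inhibition of at least 70% across replicates, with every replicate also reaching that level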
Target sequence (P26447 whole entry, looked up): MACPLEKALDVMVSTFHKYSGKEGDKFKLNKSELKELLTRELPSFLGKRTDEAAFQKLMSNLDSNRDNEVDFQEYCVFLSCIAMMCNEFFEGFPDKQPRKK
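Material: human S100A4 monomer with TAMRA-labelled myosin IIA peptide; buffer or medium: HEPES pH 7.2 with CaCl2, KCl, NaCl, DTT, Triton; compound dosing: one concentration per compound; schedule: 5 min incubation before reading; benchmarks: neutral control DMSO, positive control TFP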
CAL PDZ FP-2 = human CAL PDZ-peptide interaction inhibition. Q9HD26. purified CAL PDZ, TMR-peptide fluorescence polarization, 1 h. inhibition, % at 20 µM. actives 0.02% (n = 330,000). AID 504414;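 active = highest replicate inhibition of at least 40%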;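 note: plate controls were DMSO neutral control wells for no effect and unlabeled competitor peptide control wells for full effect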
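Material – purified CerCALP PDZ construct · Detection – FP readout, S and P plane fluorescence · Measure – percent inhibition from loss of millipolarization · Controls – unlabelled peptide for full inhibition, DMSO wells as neutral · Probe or stimulus – TMR-labelled reporter peptide T*-PRC34 bound in PDZ groove · Times – 1 h at RT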
dFosB act-1 = mouse delta FosB homodimer activation. P13346. purified delta FosB, TAMRA-CDK5 oligo fluorescence polarization; percent of positive-control signal above neutral wells. activation, % at 25 µM. actives 0.99% (n = 340,000). AID 493131;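 active = mean activation above about 17%, with every replicate also reaching it, limit read from the data, passing the limit was not always enough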
Target sequence (P13346 whole entry, looked up): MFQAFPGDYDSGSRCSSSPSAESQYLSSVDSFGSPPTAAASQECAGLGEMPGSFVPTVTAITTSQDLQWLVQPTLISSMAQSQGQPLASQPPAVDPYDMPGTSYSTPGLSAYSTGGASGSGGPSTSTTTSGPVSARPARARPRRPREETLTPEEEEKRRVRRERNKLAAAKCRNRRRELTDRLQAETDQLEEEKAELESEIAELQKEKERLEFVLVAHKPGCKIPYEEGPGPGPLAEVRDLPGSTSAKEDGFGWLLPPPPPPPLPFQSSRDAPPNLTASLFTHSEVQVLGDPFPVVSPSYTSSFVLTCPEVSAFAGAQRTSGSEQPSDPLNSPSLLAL
CDK5 inh = inhibitors of human CDK5/p35 kinase; actives 0.01% (n = 330,000); inhibition, % at 10 µM; Recombinant CDK5/p35, ADP-Glo luminescence, 60 min; AID 488839;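 active = highest replicate inhibition of at least 50% and at least 75% of replicates reaching 50%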;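 note: plate controls were DMSO neutral control for no effect and GW8510 at 10 µM for full effect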
dFosB act-2 = delta FosB (mouse) homodimer activation | shares compounds with dFosB act-1 | 2,400 tested, under 10 active | AID 588690 | purified delta FosB, TAMRA-CDK5 oligo fluorescence polarization; normalised: neutral wells 0, positive control 100 | activation, % at 24.9 µM;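 active = highest replicate activation at or above 34% and every replicate reaching that threshold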;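 note: higher polarization means more probe DNA bound by delta FosB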
Numbers without * were called inactive; u = inconclusive; x = no result given. Shown are actives, neighbours in structure and some others; about 2% of the full set was active somewhere.

SMILES	CAL PDZ FP-1	Statin myotox sup	S100A4 MyoIIA	CAL PDZ FP-2	dFosB act-1	CDK5 inh	dFosB act-2
CCN1CCN(S(=O)(=O)c2c(C)cc(C)cc2C)CC1	0	-7	0	-1	1	1	x
CCOC(=O)n1cc(C(=O)c2ccccc2O)cn1	-4	1	-6	-1	-1	0	x
COc1ccc(C(=O)NCc2cccnc2)cc1Br	x	9	x	-2	-9	-1	x
Cc1cc(C)c(NC(=O)Nc2ccccc2C)c(Cl)c1	3	2	-7	0	20*	0	2
Cc1cc(C)c(NC(=O)Cn2c(=O)n(Cc3ccco3)c(=O)c3ccccc32)c(C)c1	x	23	x	-2	64*	1	6
COc1cc2oc3ccccc3c2cc1N(CC(=O)N(C)C)S(=O)(=O)c1ccc(C)cc1	x	-2	x	-1	4	1	x
N#Cc1ccc(-c2ccc(F)cc2)nc1SCC(=O)Nc1sc2c(c1C#N)CCC2	-2	-18	x	-2	37*	1	1
O=C(C1CCCC1)N1CC2(C1)[C@H](c1ccccc1)[C@@H](CO)N2Cc1nccs1	x	x	15	x	x	x	x
CCCC(=O)Nc1ccc2c(c1)C(=O)N(C)[C@H]1CC[C@H](CC(=O)Nc3cccc(C)c3)O[C@@H]1CO2	x	-9	x	x	x	x	x
CCOC(=O)Nc1cccc(OCC(=O)Nc2ccc3c(c2)CCC3)c1	-2	-5	0	2	23*	1	-1
O=C(Nc1nc(-c2cccnc2)cs1)c1ccccc1Cl	4	0	-1	0	24*	2	7
COC(=O)c1ccc2c(=O)n(Cc3ccco3)c(SCC(=O)Nc3cc(C)on3)nc2c1	-1	x	1	-2	25*	0	0
Cc1ccc(/C=N/NC(=O)c2cc3c(ccc4ccccc43)o2)o1	-2	-5	4	-3	25*	-1	-1
COc1ccc(C2c3ccc(O)cc3Oc3ncn(CCN4CCOCC4)c(=N)c32)cc1 (stereo not given)	-10	-9	5	-1	-12	-2	x
[O-][n+]1c2ccccc2c2n1CCN=C2c1ccc(Cl)cc1	-23	-1	1	-1	-10	0	x
Cc1cccc(CSC2=NCCN2C(=O)c2ccc(S(=O)(=O)N(C)C)cc2)c1	0	x	-2	-2	-10	0	x
O=C(NNC(=O)c1ccc(NC(=O)c2ccccc2)cc1)c1ccc(F)cc1	48*	4	-2	-1	39*	1	7
COc1cccc(/C=C2\SC(=S)N(CCC(=O)Nc3ccc(O)cc3)C2=O)c1	-2	1	0	0	u	1	x
Cc1cc(Cl)c(S(=O)(=O)NC2CCCCC2)cc1OCC(=O)Nc1nncs1	x	0	x	0	-14	-1	x
Cc1ccc(NC(=O)c2c(C(F)(F)F)nn(C)c2Cl)cc1C	-1	1	x	-1	-1	-2	x
O=C(NCC1OCCc2ccccc21)c1ccc(NC(=O)c2ccc(Cl)cc2Cl)cc1 (stereo not given)	-1	x	x	-3	45*	-1	5
Cc1cc(=O)oc(C)c1C(=O)NCCC1=CCCCC1	3	-3	-8	0	-4	0	x
CNc1c(NS(=O)(=O)c2ccc3c(c2)CCCC3)c(=O)oc2ccccc12	-4	4	0	0	37*	-3	-3
O=C(Nc1cccc(-c2cn3cccnc3n2)c1)c1ccco1	x	11	0	0	-19	-2	x
COc1ccc(CCNC(=O)Cn2nnc(C(=O)Nc3ccc(Br)cc3)c2N)cc1OC	-3	-1	-10	-3	15	x	x
SMILES	CAL PDZ FP-1	Statin myotox sup	S100A4 MyoIIA	CAL PDZ FP-2	dFosB act-1	CDK5 inh	dFosB act-2
Cc1c(N=Cc2c(O)n(C3CCCCC3)c(=O)[nH]c2=O)c(=O)n(-c2ccccc2)n1C	-3	x	x	-1	-13	-1	x
O=C1CC(C(=O)Nc2ccc(Cl)c(Cl)c2)S/C(=N\N=C\c2ccco2)N1 (stereo not given)	0	x	-1	0	32*	-1	0
O=C(Nc1ccc(OC(F)(F)F)cc1)N1CCN(c2ccnc3cc(Cl)ccc23)CC1	-12	2	-20	0	39*	1	-4
O=C(NCc1ccc2c(c1)OCO2)C1CCN(C(=O)Nc2ccc(Cl)cc2)CC1	-2	-2	x	0	20*	-1	4
NC(=O)c1c(NC(=O)Cn2nc(C(=O)O)c3ccccc3c2=O)sc2c1CCC2	-5	2	6	0	33*	0	2
O=C(Oc1ccc(F)c(F)c1)c1ccc2c(=O)n3c(nc2c1)CCC3	-2	8	-1	-4	-5	0	x
O=C(NNC(=O)c1cc(Br)c(Br)s1)c1csc(N2CCOCC2)n1	-3	x	0	-2	44*	0	1
COc1cccc(NC(=S)N2CCc3cc(OC)c(OC)cc3C2COc2ccc3c(C)cc(=O)oc3c2)c1 (stereo not given)	-7	x	x	0	65*	-1	1
CCCCSc1nc(C)cc(SCC(=O)N/N=C/c2cccc(OC)c2O)n1	-2	126*	x	-2	-20	2	x
Clc1ccc(Cn2cc(/C=N/n3cnnc3)c3ccccc32)c(Cl)c1	5	x	x	-1	25*	-1	3
COc1ccc(C(=O)NNC(=O)C(NC(=O)c2ccccc2NC(=O)c2ccco2)C(C)C)cc1 (stereo not given)	-4	x	-10	-1	32*	0	-1
O=c1c(-c2c(O)cc(O)c3c2O[C@H](c2ccc(O)cc2)CC3)c(-c2ccc(O)cc2)oc2cc(O)cc(O)c12	-2	0	x	-1	31*	-1	7
COc1ccc(Cl)cc1NC(=O)CSc1nc(NS(=O)(=O)c2ccc(C)cc2)cc(=O)[nH]1	x	0	5	0	28*	-1	1
COc1ccc(C(=O)Nc2ccc(S(=O)(=O)Nc3nccc(C)n3)cc2)cc1OC	50*	-1	x	0	-2	0	x
COc1ccc(CCNC(=O)CSc2n[nH]c(C)c2[N+](=O)[O-])cc1OC	0	-4	1	-1	-15	-3	x
Cn1c(=O)c(=O)n(C)c2cc(S(=O)(=O)CCC(=O)Nc3cccc(C(F)(F)F)c3)ccc21	0	-8	-4	-2	21*	x	3
COc1cc(NC(=O)COC(=O)c2n[nH]c3ccccc23)c(C)cc1[N+](=O)[O-]	x	16	0	0	32*	-3	-1
